From PubChem
Lipid droplet – hepatic lipid droplet formation modulation | AML12 mouse hepatocytes, oleate lipid droplets, BODIPY imaging | inhibition, % at 6.5 µM | hit rate 0.4% among 240,000;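 active = lipid droplet intensity inhibited by at least 50%, with more than 500 cells counted; inconclusive = wells with under 300 cells, treated as cytotoxic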
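Assay system: AML12 mouse liver cells | Compound: 6.5 µM single-point dosing | Schedule: Overnight exposure | Technique: Fluorescence imaging, 20x objective, two fields per well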
Redox H2O2 prof – compounds producing H2O2 with reducing agent – biochemical, NIH compound library profiling, artefact control for MLSCN library redox annotation, primary screen; activation, % at 10 µM; hit rate 0.03% among 200,000; DTT-dependent redox cycling H2O2, phenol red/HRP absorbance; 100% = 100 µM peroxide control, 0% = buffer;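 active = activation of at least 50% relative to the plate's high and low controls in the primary single-dose screen; inactive = activation below 50%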;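 also: compound incubated with DTT at 0.8 mM final as the reducing agent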
Lmaj promast – Leishmania major promastigote growth inhibition; Leishmania major promastigotes, resazurin fluorescence viability; inhibition, % at 10 µM; hit rate 9% among 200,000; AID 1063; in the data active = inhibition above about 50%;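 also: promastigotes grown with compound for 44 hours at 28 °C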
T cruzi inh – T. cruzi replication inhibition. inhibition, % (no concentration beside the values). hit rate 1.4% among 300,000. AID 1885. T. cruzi beta-gal in NIH3T3, luminescence, 90 h;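 active = mean inhibition across valid replicates above about 55%, limit read from the data; inconclusive = mean below that limit but half or more replicates reach it; inactive = mean below it, under half of replicates reach it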;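 also: signal also drops with host cell toxicity which is not excluded here; 0% = plate median of DMSO wells and 100% = zero luminescence signal; higher percent means less beta-gal luminescence so fewer parasites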
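System: Mouse NIH/3T3 fibroblasts infected with β-gal-expressing T. cruzi Tulahuen C4 | Quantity: NIH/3T3 cells, 5,000 per well | Reagent: 5000 reporter trypomastigotes per well | Dosing: Compound pinned at 50 nL/well, DMSO | Schedule: 3 h host attachment, then at least 90 h co-culture | Detection: GalScreen luminescence, 60 min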
MPTP inh – permeability transition pore inhibition; inhibition, % at 10 µM; isolated mouse mitochondria, Ca2+ swelling absorbance, 30 min; hit rate 1.4% among 360,000; AID 602449;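 active = inhibition of 50% or more, scaled per plate between neutral and stimulator controls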;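 also: 0% = DMSO wells given calcium and 100% = 1 mM EGTA wells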
Rh123 counter – mitochondrial membrane potential, counter-screen; shares compounds with MPTP inh; isolated mitochondria, Rhodamine 123 fluorescence; inhibition, % at 10 µM; hit rate 78% among 5,000; AID 624504; in the data active = inhibition above about 22%;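 also: 0% = DMSO vehicle and 100% = positive control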
MPTP swell DR – dose response confirmation of mitochondrial permeability transition pore inhibitors. shares compounds with MPTP inh. isolated mitochondria swelling, absorbance. IC50, µM. hit rate 58% among 780. AID 651561; in the data active = IC50 below about 20 µM
MPTP counter DR – active in counter-screen for permeability transition pore inhibitors. shares compounds with MPTP inh. isolated mitochondria counterscreen, fluorescence read-out. IC50, µM. hit rate 49% among 780. AID 651564; in the data active = IC50 below about 80 µM
An asterisk follows results filed as active; i = inactive; ? = inconclusive; . = no result given. The sample as a whole holds a higher share of hits than the screen did.

SMILES | Lipid droplet | Redox H2O2 prof | Lmaj promast | T cruzi inh | MPTP inh | Rh123 counter | others
CC1CCc2c(C(=O)Nc3nccs3)csc2C1 (stereo not drawn) | . | -4.0 | 8.4 | -21.7 | 1.0 | .
Cn1ccc2c(-c3ccc(C(=O)O)cc3)cc3c(c21)C1CCC3C1 (stereo not drawn) | . | . | . | . | 0.3 | .
O=C1/C(=C\c2ccccn2)SC(=S)N1c1ccc(S(=O)(=O)Nc2nccs2)cc1 | -1.2 | . | . | -18.2 | 70.5* | 47.9*
CCCCC(NC(=O)Cc1c(C)c2cc3c(-c4ccccc4)coc3c(C)c2oc1=O)C(=O)O (stereo not drawn) | 11.9 | . | . | -9.5 | 1.2 | .
CCOC(=O)c1c(-c2ccccc2)csc1NC(=O)CSc1nnc(C)s1 | -11.0 | -1.0 | 7.1 | 7.8 | 67.4* | 46.3*
COc1ccc(NC(=O)CS(=O)CC(=O)Nc2cccnc2)cc1 (stereo not drawn) | 13.8 | . | . | 3.4 | -0.6 | .
Cc1ccc(NC(=S)/C(C#N)=C2/Nc3ccccc3S2)cc1 | . | . | . | . | 64.6* | 39.3*
Cc1cccc(OC(=O)NCCOC(=O)N(O)c2ccc(Cl)cc2)c1 | -5.9 | -0.4 | -5.1 | -20.4 | 91.2* | 81.2*
CN(C)CCCN(C(=O)CCc1ccccc1)c1nc2ccc(F)cc2s1 | -1.9 | 0.4 | 48.2 | 36.5 | 2.2 | .
O=C(COC(=O)CCSc1ccccc1)Nc1cc(F)ccc1F | 16.9 | -1.8 | -1.8 | -9.8 | 0.8 | .
Fc1cccc(Cc2noc(CN3CCOCC3)n2)c1 | 3.0 | 1.1 | -3.7 | -10.2 | 0.5 | .
CC(=O)Nc1ccc(C(=O)Nc2cccc(S(=O)(=O)N(C)c3ccccc3)c2)cc1 | . | . | . | . | -1.1 | .
NS(=O)(=O)c1ccc(CCNc2ccnc3cc(Cl)ccc23)cc1 | 2.9 | . | . | -11.2 | 0.7 | .
CCOC(=O)N=Nc1c(O)n(CC(=O)OC)c2ccccc12 | 0.7 | 0.3 | 2.5 | -9.4 | 0.4 | .
CCCNC(=O)C1(C)CCCN(Cc2ccc(-c3ccccc3)cc2)C1 (stereo not drawn) | . | . | . | . | -0.2 | .
O=C(Nc1ccc(Cl)cc1)C1=Cc2cc(Cl)ccc2OC1 | -15.8 | -0.3 | -2.7 | -8.3 | 98.9* | 112.9*
CN(C)C1C(=O)c2ccccc2C1=O | 24.1 | 0.0 | -1.1 | -2.1 | -0.6 | .
CN(C)S(=O)(=O)c1cccc(-c2cn3ccccc3n2)c1 | . | 0.7 | 5.7 | 3.5 | 1.4 | .
CCOc1ccc(S(=O)(=O)N2CCC(C(=O)NCC3CCCO3)CC2)cc1Cl (stereo not drawn) | -3.9 | . | . | -1.8 | -1.2 | .
CCC(C)[C@H]1CN=C(N)N1CCc1cccc2ccccc12 (stereo partly drawn) | . | . | . | 24.3 | 89.5* | 0.2 | MPTP swell DR=6.52*;MPTP counter DR=29.7*
O=C(/C=C/c1cc([N+](=O)[O-])ccc1OC(F)F)Nc1cccc([N+](=O)[O-])c1 | 11.8 | . | . | 44.6 | 89.3* | 9.6 | MPTP swell DR=8.2*;MPTP counter DR=<2.5*
Cc1nnc(N/N=C/c2cc([N+](=O)[O-])c(N3CCC(C)CC3)cc2N2CCC(C)CC2)n1N | -85.7 | -0.3 | 99.7* | 45.8 | 83.2* | 65.8*
O=C(N/N=C/C1C(c2ccccc2)C1(Cl)Cl)c1cccc(Cl)c1 (stereo not drawn) | -25.3 | 0.0 | 1.5 | -17.3 | 75.4* | 79.6*
CC(C)CN(CC(C)C)S(=O)(=O)N1CCC(C(=O)NCc2ccco2)CC1 | 2.9 | -0.1 | -3.8 | 3.6 | -0.4 | .
OCCNCc1ccc(OCc2ccc(Cl)cc2Cl)cc1 | -0.9 | -0.3 | 100.5* | 31.3 | 93.8* | -5.9 | MPTP swell DR=4.17*;MPTP counter DR=>80
SMILES | Lipid droplet | Redox H2O2 prof | Lmaj promast | T cruzi inh | MPTP inh | Rh123 counter | others
C#CCOCCOCCOCCNc1nc(N2CCN(C(=O)[C@H](CCCCN)n3cc(CN)nn3)CC2)nc(N2CCN(C(=O)[C@H](CCCN=C(N)N)n3cc(C(N)[C@H](C)CC)nn3)CC2)n1 (stereo partly drawn) | . | . | . | . | 83.9* | -9.4 | MPTP swell DR=i;MPTP counter DR=>80
CCN(C(=S)Nc1ccc(Oc2ccccc2)cc1)c1ccccc1 | 0.7 | 0.3 | -3.1 | 5.0 | 91.0* | 97.5*
CC1CCc2c(C(=O)Nc3ccc(OC(F)(F)F)cc3)csc2C1 (stereo not drawn) | -0.9 | 1.2 | -5.5 | 7.8 | 94.8* | 29.3*
O=C(NCCNC(=O)c1cc(OCC(F)(F)F)ccc1OCC(F)(F)F)Nc1cccc(C(F)(F)F)c1 | . | 2.0 | 8.3 | -24.2 | 72.3* | 88.2*
COc1cc(CNc2ccc(O)cc2)cc(Br)c1OCc1ccccc1F | 11.6 | 0.2 | 4.0 | 2.2 | 5.2 | .
CCn1cc(C(=O)N[C@@H](CCSC)C(=O)NCCCOC)c(=O)c2cc3c(cc21)OCO3 | 1.5 | . | . | -15.3 | -0.7 | .
COc1ccc(C(CNC(=O)c2ccc(-c3ccccc3)cc2)N(C)C)cc1OC (stereo not drawn) | -9.4 | . | . | 23.2 | 80.5* | -11.5 | MPTP swell DR=19.5*;MPTP counter DR=>80
CC(C)COC(=O)N1CCN(S(=O)(=O)c2ccc3c(c2)CCC3)CC1 | . | . | . | . | -0.5 | .
Cc1ccc(-n2c(O)c(/C=N/Nc3ccc(S(=O)(=O)N4CCOCC4)cc3[N+](=O)[O-])c3ccccc3c2=O)c(C)c1 | -9.2 | -0.6 | 20.5 | 4.6 | 110.0* | 39.9*
CCOC(=O)Nc1sc2c(c1C(=O)OCC)CCC2 | -20.5 | 0.3 | 2.6 | -8.7 | 1.8 | .
CCOC(=O)N1CCN(C(=O)CSc2nc3c([nH]c4ccccc43)c(=O)n2CC)CC1 | -32.1 | . | . | 2.3 | -0.8 | .
Fc1ccc(CNC(=S)Nc2cccc(C(F)(F)F)c2)cc1 | -1.9 | 0.2 | 2.1 | 3.3 | 100.5* | 85.1*
CNC(=O)c1cn(-c2ccc(Cl)cc2)c(=O)c2ccccc12 | 2.7 | -2.3 | -7.8 | 10.1 | -0.2 | .
CCc1ccc2c(c1)NC(=O)C2(C)Cc1ccc(C(F)(F)F)nc1 (stereo not drawn) | . | . | . | . | -0.8 | .
Cc1ccc(N=c2c([N+](=O)[O-])nn(-c3ccc4c(c3)OCCO4)n2O)cc1F | 2.1 | 10.3 | 23.1 | ? | 1.9 | .
CC[C@]12C(=O)N(C)C[C@H]([C@@H]3C(=O)N(C)C(=O)[C@@H]31)N2C(=O)c1ccc(Cl)cc1 | . | . | . | . | -2.0 | .
COc1ccc(NC(=O)NC23CC4(C)CC(C)(CC(C)(C4)C2)C3)cc1OC | -24.4 | 0.4 | 44.7 | 41.1 | 76.5* | 50.8*
c1ccc2c(c1)oc1c(NCc3ccc4c(c3)OCO4)ncnc12 | . | -0.3 | 1.2 | -8.3 | 84.5* | 109.9*
CCc1c(-c2ccccc2)nc2sc3c(c2c1N)CCCC3 | -6.4 | . | . | 55.4* | 83.7* | 70.2*
CC1(C)Cc2c(cnn2-c2cccc(F)c2)C(NC(=O)C2CCOCC2)C1 (stereo not drawn) | -16.3 | . | . | 3.9 | -0.8 | .
Cc1cc(-c2ccc(Cl)cc2Cl)c(C#N)c(=O)[nH]1 | 2.0 | . | . | -3.5 | 2.0 | .
O=C(Nc1cccc(C(F)(F)F)c1)c1cc(-c2ccco2)on1 | 17.5 | . | . | -5.3 | 0.6 | .
COc1ccc(NC(=S)Nc2cccc(Cl)c2)cc1OC | -0.9 | 0.0 | 8.5 | -20.0 | 7.9 | .
CCC(=O)c1ccc(OCc2ccc(C(=O)c3ccccc3)cc2)cc1 | . | 14.6 | -1.1 | 33.3 | 101.0* | 104.0*
